Experimental data as given in ChEMBL document CHEMBL1157731, “Novel KCNQ2/Q3 agonists as potential therapeutics for epilepsy and neuropathic pain” (J Med Chem, 2010).

How the values were obtained:
Mus musculus = assay: Anticonvulsant activity against maximal electroshock-induced seizures in po dosed CD1 mouse model treated 30 mins before electroshock application; type: functional, organism-based
Outline: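 Male CD-1 mice dosed po (10 mL/kg in 5% DMSO/95% of 0.5% HPMC/1% Tween 80) 30 min before corneal electroshock at 50 mA for 0.2 s, with 1% proparacaine in each eye. Latency to hindlimb extension recorded to 0.1 s. No extension within 6 s scored as protected (latency 6 s). Reported as protected/tested (8 per group), or EC50 derived from latency scores.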

[1] = biological target: T1, Cholecystokinin receptor type A (Homo sapiens) (UniProt P32238); assay: Displacement of radioligand from cholecystokinin A receptor at 10 uM
T1 sequence (whole entry): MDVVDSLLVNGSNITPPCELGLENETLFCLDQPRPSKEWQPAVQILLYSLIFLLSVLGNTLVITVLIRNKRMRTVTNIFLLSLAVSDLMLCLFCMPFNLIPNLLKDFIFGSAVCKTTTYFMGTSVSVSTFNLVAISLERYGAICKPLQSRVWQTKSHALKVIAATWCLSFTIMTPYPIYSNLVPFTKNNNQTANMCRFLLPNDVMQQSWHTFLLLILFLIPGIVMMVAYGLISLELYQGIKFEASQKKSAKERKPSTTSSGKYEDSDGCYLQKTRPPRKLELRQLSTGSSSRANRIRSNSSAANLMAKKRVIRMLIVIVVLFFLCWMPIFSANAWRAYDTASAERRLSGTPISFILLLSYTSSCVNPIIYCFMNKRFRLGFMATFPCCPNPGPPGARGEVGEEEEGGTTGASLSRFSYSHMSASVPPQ

[2] = biological target: D(1A) dopamine receptor (Homo sapiens) (UniProt P21728); assay: Displacement of radioligand from dopamine D1 receptor at 10 uM
Sequence of D(1A) dopamine receptor (Homo sapiens) (P21728 whole entry): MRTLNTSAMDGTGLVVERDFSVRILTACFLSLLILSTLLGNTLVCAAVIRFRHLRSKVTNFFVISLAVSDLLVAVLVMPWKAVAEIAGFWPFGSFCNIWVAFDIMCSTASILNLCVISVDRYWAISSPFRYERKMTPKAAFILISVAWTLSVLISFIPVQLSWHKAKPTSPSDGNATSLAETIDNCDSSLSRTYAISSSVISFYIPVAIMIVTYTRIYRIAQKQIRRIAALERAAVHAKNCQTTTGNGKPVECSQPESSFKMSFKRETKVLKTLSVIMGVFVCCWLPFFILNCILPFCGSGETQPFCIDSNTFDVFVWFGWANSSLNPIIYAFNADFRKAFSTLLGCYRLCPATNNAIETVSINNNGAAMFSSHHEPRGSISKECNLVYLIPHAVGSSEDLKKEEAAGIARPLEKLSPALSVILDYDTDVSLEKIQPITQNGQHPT

[3] = biological target: T2, Muscarinic acetylcholine receptor M1 (Homo sapiens) (UniProt P11229); assay: Displacement of radioligand from muscarinic M1 receptor at 10 uM
T2 sequence (whole entry): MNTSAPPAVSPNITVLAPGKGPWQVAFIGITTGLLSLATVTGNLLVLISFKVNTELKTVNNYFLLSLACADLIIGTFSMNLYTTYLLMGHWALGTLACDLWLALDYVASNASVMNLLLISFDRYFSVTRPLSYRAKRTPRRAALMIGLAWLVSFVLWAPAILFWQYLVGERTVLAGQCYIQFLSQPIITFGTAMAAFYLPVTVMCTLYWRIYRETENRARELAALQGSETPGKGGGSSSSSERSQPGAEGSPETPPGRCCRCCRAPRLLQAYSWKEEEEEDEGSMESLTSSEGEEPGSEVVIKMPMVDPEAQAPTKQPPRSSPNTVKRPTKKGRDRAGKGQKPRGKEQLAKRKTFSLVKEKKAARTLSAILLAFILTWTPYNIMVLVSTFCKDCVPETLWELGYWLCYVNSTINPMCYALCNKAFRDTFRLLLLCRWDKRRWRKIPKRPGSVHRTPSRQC

[4] = biological target: Sodium-dependent serotonin transporter (Homo sapiens) (UniProt P31645); assay: (§1) Binding affinity to SERT at 10 uM by displacement assay
Sequence of Sodium-dependent serotonin transporter (Homo sapiens) (P31645 whole entry, looked up): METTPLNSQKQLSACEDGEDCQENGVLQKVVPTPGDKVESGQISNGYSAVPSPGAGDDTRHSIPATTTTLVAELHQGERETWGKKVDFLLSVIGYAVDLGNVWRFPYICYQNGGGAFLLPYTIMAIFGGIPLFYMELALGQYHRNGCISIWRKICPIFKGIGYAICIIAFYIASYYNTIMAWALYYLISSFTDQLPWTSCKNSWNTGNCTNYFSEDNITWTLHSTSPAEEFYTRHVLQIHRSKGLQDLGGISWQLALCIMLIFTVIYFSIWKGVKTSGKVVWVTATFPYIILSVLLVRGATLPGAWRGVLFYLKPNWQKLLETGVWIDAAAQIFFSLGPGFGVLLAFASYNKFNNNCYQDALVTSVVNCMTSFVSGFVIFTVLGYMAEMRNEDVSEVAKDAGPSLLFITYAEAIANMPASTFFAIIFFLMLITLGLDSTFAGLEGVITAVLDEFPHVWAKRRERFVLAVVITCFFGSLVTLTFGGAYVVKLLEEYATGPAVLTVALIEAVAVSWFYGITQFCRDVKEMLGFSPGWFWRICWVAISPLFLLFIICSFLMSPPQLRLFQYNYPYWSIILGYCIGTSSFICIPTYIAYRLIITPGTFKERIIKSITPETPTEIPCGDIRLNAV

[5] = biological target: Sodium-dependent serotonin transporter (Homo sapiens) (UniProt P31645); assay: as §1; remark: listed apart in the source
Rattus norvegicus = species on record: Rattus norvegicus; assay: Displacement of [3H]DTG from sigma opioid receptor in rat cerebral cortex; type: tissue-based
[6] = biological target: T3, Glucocorticoid receptor (Homo sapiens) (UniProt P04150); assay: Binding affinity to glucocorticoid receptor at 10 uM by displacement assay
T3 sequence (whole entry): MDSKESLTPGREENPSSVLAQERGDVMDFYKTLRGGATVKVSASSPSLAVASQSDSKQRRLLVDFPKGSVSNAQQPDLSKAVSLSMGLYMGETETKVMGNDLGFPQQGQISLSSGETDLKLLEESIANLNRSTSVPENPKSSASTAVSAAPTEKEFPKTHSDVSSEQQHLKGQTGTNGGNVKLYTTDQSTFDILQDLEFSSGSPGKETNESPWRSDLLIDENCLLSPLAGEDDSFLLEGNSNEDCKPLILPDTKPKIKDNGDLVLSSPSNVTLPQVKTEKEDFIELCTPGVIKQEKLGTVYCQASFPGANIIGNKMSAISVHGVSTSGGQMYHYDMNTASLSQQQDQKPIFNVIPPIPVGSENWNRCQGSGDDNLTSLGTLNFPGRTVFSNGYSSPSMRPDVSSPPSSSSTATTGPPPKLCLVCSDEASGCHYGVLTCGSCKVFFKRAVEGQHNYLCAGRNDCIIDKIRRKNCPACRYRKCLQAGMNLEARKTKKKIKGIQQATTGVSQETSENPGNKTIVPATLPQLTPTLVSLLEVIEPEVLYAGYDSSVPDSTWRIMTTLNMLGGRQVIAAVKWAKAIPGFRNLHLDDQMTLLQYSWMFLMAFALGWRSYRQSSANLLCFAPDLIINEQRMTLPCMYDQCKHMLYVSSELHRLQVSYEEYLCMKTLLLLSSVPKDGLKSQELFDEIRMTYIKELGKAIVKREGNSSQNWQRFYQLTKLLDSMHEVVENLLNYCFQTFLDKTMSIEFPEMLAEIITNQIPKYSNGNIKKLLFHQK

[7] = Binding affinity to vasopressin V1 receptor at 10 uM by displacement assay
[8] = Binding affinity to central-type benzodiazepine receptor at 10 uM by displacement assay
[9] = biological target: T4, B2 bradykinin receptor (Homo sapiens) (UniProt P30411); assay: Displacement of [3H]bradykinin from human recombinant bradykinin B2 receptor expressed in CHO cells; type: cell-based
T4 sequence (whole entry): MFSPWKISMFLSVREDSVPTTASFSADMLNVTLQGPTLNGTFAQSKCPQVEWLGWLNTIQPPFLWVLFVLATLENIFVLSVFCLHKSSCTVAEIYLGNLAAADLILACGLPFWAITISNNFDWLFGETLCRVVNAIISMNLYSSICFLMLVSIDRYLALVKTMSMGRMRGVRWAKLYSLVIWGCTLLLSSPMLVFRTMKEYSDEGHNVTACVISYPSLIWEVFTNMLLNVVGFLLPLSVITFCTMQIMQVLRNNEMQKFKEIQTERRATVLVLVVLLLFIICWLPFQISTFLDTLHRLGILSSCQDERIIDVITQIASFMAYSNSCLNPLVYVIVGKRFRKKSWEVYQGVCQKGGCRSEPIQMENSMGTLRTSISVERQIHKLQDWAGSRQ

Structure (SMILES)	EC50 (Mus musculus) [mg/kg]	Activity [1] [%]	Activity [2] [%]	Activity [3] [%]	Activity [4] [%]	Activity [5] [%]	Activity (Rattus norvegicus) [%]	Activity [6] [%]	Activity [7] [%]	Activity [8] [%]	Activity [9] [%]
CC(C)OC(=O)N/N=c1\sc2cc(OC(F)(F)F)ccc2n1C	8.8	11	0	21	14	16	19	0	0	22	0
Cn1/c(=N/NC(=O)CC(C)(C)C)sc2cc(OC(F)(F)F)ccc21	4.4	0	0	0	0	20	0	0	12	0	0
Cn1/c(=N/NC(=O)CC2CCCC2)sc2cc(OC(F)(F)F)ccc21	< 10	53	0	34	20	50	0	14	22	0	49
